14-3-3 Bad PPI: disrupts binding of bovine 14-3-3 zeta to phospho-Bad peptide | TR-FRET 14-3-3zeta/Dy647-pBad peptide displacement, 1 h | inhibition, % at 21.7 µM | hit rate 0.71% among 220,000 | AID 781 | P63103;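 active = inhibition above about 70%, limit read from the data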;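 also: 0% = full 14-3-3 plus peptide FRET controls and 100% = background without 14-3-3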
Hck-Nef inh: human Hck-Nef kinase inhibition; inhibition, % at 20 µM; P08631; Recombinant Hck-YEEI plus Nef, Z-Lyte FRET kinase assay; hit rate 0.68% among 220,000; AID 463187;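 active = Hck-Nef kinase inhibition above about 50%, limit read from the data; inactive = inhibition below that limit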;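 also: 0% = DMSO with Hck plus Nef and 100% = Hck alone without Nef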
TbHK1 inh: T. brucei hexokinase 1 inhibition | hit rate 0.11% among 220,000 | recombinant TbHK1, G6PDH-coupled NADH A340 | AID 1430 | inhibition, % at 10 µM;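 active = inhibition of 50% or more in the single-dose primary screen; inactive = inhibition below 50%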
Wee1 stabilizer: inhibitors of human Wee1 degradation | hit rate 1.2% among 220,000 | AID 1321 | P30291 | reporter increase, % at 5 µM | HeLa Luc-Wee1K328M stability, luciferase luminescence; 100% = proteasome inhibitor MG132 effect;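 active = activation above the mean of all tested compounds plus 3 SD, set per screening run, cut at about 8.8% in these data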;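 also: cells exposed to compound for 20 h before luminescence read; 0% = DMSO alone and 100% = MG132 at 30 µM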
MDM2 E3 inh: inhibitors of human Mdm2 E3 ubiquitin ligase; AID 1230; Q00987; signal enhancement, % at 5 µM; cell-based MDM2 ubiquitination luciferase reporter, 2 h; 0 = plate control, 100 = twice control, blank-subtracted; hit rate 0.11% among 210,000;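 active = signal enhancement of 30% or more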;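 also: luminescence tracks abundance of the self-degrading MDM2-luciferase fusion protein; higher signal means inhibition of MDM2 E3 ligase activity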
Target sequence (Q00987 whole entry, looked up, the tested form may be a part): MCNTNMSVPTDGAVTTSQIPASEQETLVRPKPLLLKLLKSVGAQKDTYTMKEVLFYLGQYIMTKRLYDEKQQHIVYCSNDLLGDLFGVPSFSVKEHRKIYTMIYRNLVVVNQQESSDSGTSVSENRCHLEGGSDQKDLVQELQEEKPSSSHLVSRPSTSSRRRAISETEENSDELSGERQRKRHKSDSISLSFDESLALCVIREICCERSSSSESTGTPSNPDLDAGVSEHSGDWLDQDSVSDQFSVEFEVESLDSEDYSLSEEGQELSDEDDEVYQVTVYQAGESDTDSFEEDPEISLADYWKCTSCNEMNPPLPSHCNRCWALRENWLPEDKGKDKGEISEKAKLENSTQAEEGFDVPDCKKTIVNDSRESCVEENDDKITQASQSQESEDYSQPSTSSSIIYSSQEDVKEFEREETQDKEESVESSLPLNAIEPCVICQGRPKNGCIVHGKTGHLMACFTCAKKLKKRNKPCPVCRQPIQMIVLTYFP
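Material: stable MDM2–luciferase fusion reporter cells / Quantity: 2000 cells/well / Dosing: single 5 µM compound dose, 0.2% final DMSO / Buffer or medium: DMEM / Schedule: 4 h cell settling then 2 h compound exposure, 37 °C / Detection: luminescence with SteadyLite reagent, 15 min at room temperature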
Numbers without * were called inactive; . = no result shown; + = active, no number; ! = not active in a repeat; [ ] = remark or other dose. Compounds with a hit are over-represented: about 2.7% of the library has one in this group of screens.

SMILES	14-3-3 Bad PPI	Hck-Nef inh	TbHK1 inh	Wee1 stabilizer	MDM2 E3 inh
CCc1cc(=O)oc2c(CN3CCN(C)CC3)c(O)c(Cl)cc12	5	163*	-37	1	3
CCCc1cc(NCC2CCCO2)n2c(nc3ccccc32)c1C#N (stereo not given)	-3	121*	-16	-2	-15
CC(C)Nc1nnc(SCC(=O)NCc2ccc3c(c2)OCO3)s1	-4	20	-3	-2	-2
COc1ccc(NC(=O)C2=C(C)Nc3ncnn3C2c2ccccc2C(F)(F)F)c(OC)c1 (stereo not given)	-4	8	2	-1	-13
CC1=C(C(=O)N2CCOCC2)C(c2cccc3ccccc23)NC(=S)N1 (stereo not given)	7	5	-6	11*	-9
CC(C)(C)Nc1nc(Oc2ccc(=O)[nH]n2)nc(N2CCOCC2)n1	-6	9	-3	9.6*	1
NC(N)=N/N=C/c1ccc(OCc2ccc(Cl)cc2)cc1	87*[fluorescence artefact?]	7	10	-2	-8
COc1cccc(OC)c1C(=O)NNC(=O)c1cccc(COc2ccc3c(c2)CCC3)c1	-7	0	-2	5	31*
O=Cc1cn(-c2ccccc2)nc1-c1cc2cc(O)ccc2oc1=O	47	52*	-35	0	22
N#CCC(=O)Nc1ccc(C(=O)NCc2cccc(Cl)c2)cc1	0	29	-8	0	.
COc1ccccc1-c1cc(C(F)(F)F)c(C#N)c(=O)[nH]1	5	17	-18	-2	-7
COc1ccc(C(=O)Nc2ccc(N3CCN(C(=O)C(C)C)CC3)cc2)cc1[N+](=O)[O-]	1	1	-10	-2	-9
CC1Cc2ccccc2N1C(=O)CNCCCN(C)C (stereo not given)	76*	5	-4	1	12
Cc1nc(N2CCOCC2)nc(Oc2ccccc2)c1[N+](=O)[O-]	1	17	-14	9.2*	-14
COc1ccc(-n2nc(C(=O)NCC(=O)Nc3ccccn3)c3ccccc3c2=O)cc1Cl	72*	1	-2	2	-14
Cc1nc(C)c(-c2csc(Nc3cccc(O)c3)n2)s1	-7	51*	0	5	-3
Cc1c(C(=O)NCCSCc2cccc(C(F)(F)F)c2)cnn1-c1ccc(F)cc1	3	16	-6	-1	-18
CCC(=O)Nc1c(S(=O)(=O)c2ccccc2)c2nc3ccccc3nc2n1C(C)c1ccccc1 (stereo not given)	7	75*	-17	-2	3
CCCCCc1ccc(OCCC[n+]2ccccc2)c(CCCCC)c1	5	2	2	1	-22
N=C1/C(=C\c2ccc(-c3ccc(C(=O)O)cc3)o2)C(=O)N=C2SC=C(c3ccccc3)N12	80*	103*	-11	-3	-12
COCCCNC(=O)c1cc2c(=O)n3cc(C)ccc3nc2nc1NCC1CCCO1 (stereo not given)	0	193*	-1	-3	-4
CCN(CC)CCn1c(NCc2ccccn2)nc2ccccc21	77*	1	-2	-1	-14
CCN1CCc2c(sc(NC(=S)NC(=O)c3ccccc3)c2C#N)C1	79*	-1	-17	-2	-14
Cc1ccc(NC(=O)Cn2cccc2)cc1Cl	+	1	1	0	-12
O=C(NC1CC1)C1=C[C@@H](c2ccc(Br)cc2)C[C@@H](OCc2ccc(CO)cc2)O1	0	29	-13	.	14
SMILES	14-3-3 Bad PPI	Hck-Nef inh	TbHK1 inh	Wee1 stabilizer	MDM2 E3 inh
CC1=NN(C(=O)COc2cc(C)ccc2C(C)C)C(O)(c2ccccc2)C1 (stereo not given)	-6	17	-4	11*	5
C/C(=N\OCC(=O)N/N=C/c1ccccc1O)c1cccs1	5	1	-10	-3	-17
CC1(C)CC(=O)C=C(NCc2ccc(C(=O)O)cc2)C1	-15	16	5	-2	-12
COC(=O)c1ccc2c(=O)n(CCCCCC(=O)O)c(=S)[nH]c2c1	0	7	-1	3	-7
Cc1nc2ccccc2c(=O)n1N(c1ccccc1)c1ccccc1	-5	-7	-6	0	-33
O=C(N/N=C/c1ccc(Br)s1)c1ccc([N+](=O)[O-])cc1	71*	0	-7	9.0*	-5
Cc1cc(=O)oc2cc(O)c(N=Nc3ccccc3)cc12	-3	9	-17	9.4*	1
Cc1ccc(S(=O)(=O)c2c(N)n(CCCO)c3nc4ccccc4nc23)cc1	15	81*	-22	-1	2
Cc1cccn2c(=O)c3cc(C(=O)NC4CCCCC4)c(=N)n(CCN4CCOCC4)c3nc12	-1	17	-13	4	-14
CC(CO)(CO)NCc1ccc(-c2ccccc2)cc1	10	-1	2	-2	-21
CCC(=O)Oc1ccc2c(C)c(Cl)c(=O)oc2c1	-9	109*	-13	-2	-42
COc1ccc(-c2csc(Nc3ccc(C)cn3)n2)cc1	0	3	1	9.6*	.
CS(=O)(=O)N1CCc2cc(NC(=O)c3ccc(Cl)cc3Cl)ccc21	-13	16	10	-1	-1
Cn1c(=O)[nH]c(=O)c2c1nc(N1CCCC1)n2CCSc1nc2ccccc2[nH]1	3	-2	-5	-1	6
O=C(CNCC1CCCO1)Nc1ccccc1N1CCOCC1 (stereo not given)	20	-1	-1	-2	-10
Cc1c(/C=N/NC(=O)c2ccc(Br)o2)cnn1C	-2	7	-61	1	-16
Cc1cc(C)n(C(=O)c2c([N+](=O)[O-])cnn2C)n1	4	4	26	-2	14
Cc1ccc(NC(=O)NC(=O)CN2C(=O)NC3(CCCCCCC3)C2=O)c(C)c1	71*	0	-3	0	7
OC(COCC1COc2ccccc2O1)CN1CCN(c2ccccc2F)CC1 (stereo not given)	89*	-1	-3	0	-1
CCOc1nc(C)ccc1-c1noc(-c2ccccn2)n1	-2	2	5	2	-17
O=C(c1cccs1)N1CCC(Cc2ccccc2)CC1	-1	0	6	-1	-1
CC(C)n1c(O)c(N=Nc2ccc(Cl)c(C(=O)O)c2)c2ccccc21	2	25	-19	-2	.
COc1ccc(N2CCN(C(=O)Cn3c(=O)[nH]c4ccccc4c3=O)CC2)cc1	7	18	-3	-1	-11
Cc1ccc2oc(=O)c3cc(C(=O)Nc4cc(-c5cccc(F)c5)no4)sc3c2c1	8	8	-5	-2	.
O=C(NCCO)/C(=C\c1ccco1)NC(=O)c1cccs1	-4	13	-15	-1	-7
CCOC(=O)c1[nH]c(C)c(C(=O)c2ccc(C)cc2)c1C	1	-3	-10	9.5*	0
CC(C)CC(NC(=O)OC(C)(C)C)c1cn([C@@H](CCCCNC(=O)OC(C)(C)C)C(=O)N2CCN(C(=O)OC(C)(C)C)CC2)nn1 (stereo not given in full)	-2	-7	-10	10*	.

Bioassay records from PubChem.
